In article PMC3240942 (Molecular cell, 2011):
Each block holds one molecule with its values, some of them ahead of it. Where no end group is shown, it is not given here.

Key:
Sirt1 [1] = target: T1, Sirt1 (Mus musculus, UniProt Q923E4); assay: Lineweaver-Burk kinetics of Sirt1; format: biochemical; conditions: Sirt1 substrate/cofactor, under our reaction conditions
T1 sequence (Q923E4 1-737): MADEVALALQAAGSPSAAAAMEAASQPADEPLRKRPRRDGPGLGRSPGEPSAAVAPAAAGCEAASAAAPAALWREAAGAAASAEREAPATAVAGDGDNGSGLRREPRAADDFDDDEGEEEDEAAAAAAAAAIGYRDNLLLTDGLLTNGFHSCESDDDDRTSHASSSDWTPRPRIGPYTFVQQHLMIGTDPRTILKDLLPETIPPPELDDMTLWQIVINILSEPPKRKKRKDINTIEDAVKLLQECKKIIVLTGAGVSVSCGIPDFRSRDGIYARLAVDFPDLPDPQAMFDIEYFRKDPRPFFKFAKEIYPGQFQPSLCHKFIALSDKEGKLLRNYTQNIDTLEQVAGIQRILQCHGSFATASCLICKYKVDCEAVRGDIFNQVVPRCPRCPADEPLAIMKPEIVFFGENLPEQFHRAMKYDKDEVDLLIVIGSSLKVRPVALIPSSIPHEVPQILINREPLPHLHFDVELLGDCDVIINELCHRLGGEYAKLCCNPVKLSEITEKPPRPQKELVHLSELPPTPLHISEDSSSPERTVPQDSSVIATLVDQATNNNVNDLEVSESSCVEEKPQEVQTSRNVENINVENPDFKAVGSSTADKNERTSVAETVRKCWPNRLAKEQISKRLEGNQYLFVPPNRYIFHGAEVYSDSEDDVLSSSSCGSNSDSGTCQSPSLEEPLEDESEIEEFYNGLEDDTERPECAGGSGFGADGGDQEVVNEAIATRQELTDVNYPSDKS
Procedure, shortened: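 His-Sirt1 (2 μg) was pre-incubated 5 min at room temperature in HEPES pH 7.0 buffer with mutant ESA peptide at 0, 60, 120 or 240 μM. Ac-K16 H4 fluorogenic dipeptide was varied at 500 μM NAD+, or NAD+ was varied at 100 μM substrate. Reactions ran 25 min at 37 °C and were stopped with nicotinamide developer; ex 355/em 460 nm, no-NAD+ blank subtracted. Triplicates. Kis/Kii came from a double-reciprocal noncompetitive model fit, Km from the same analysis, kcat from a Michaelis–Menten fit.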

Sirt1 [2] = target: T1, Sirt1; conditions: 2007, cited from earlier work; for reported Sirt1 activation: ref Howitz et al., 2003, Milne et al.
Ac-H4 peptide = assay: Pull-down with streptavidin-immobilized Ac-H4 peptide; format: binding
Procedure, shortened: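 Biotinylated peptide (mutant ESA or acetyl-H4) was bound to streptavidin agarose for 1 h at room temperature, washed, and held in PBS/1% Triton X-100. Beads (30 μl) took 2 μg GST-fused or His-tagged protein for 2 h at room temperature. Beads were washed with PBS/1% Triton/200 mM NaCl and eluted in β-ME SDS buffer at 95 °C for 10 min. Blots ran on 4–12% SDS-PAGE; biotin-only beads were the control.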

[3] = target: T2, Sirt1 fragment F1b (the Sirtuin domain, a.a. 236-490) (mouse, UniProt Q923E4 236-490); assay: pull-down
T2 sequence (looked up): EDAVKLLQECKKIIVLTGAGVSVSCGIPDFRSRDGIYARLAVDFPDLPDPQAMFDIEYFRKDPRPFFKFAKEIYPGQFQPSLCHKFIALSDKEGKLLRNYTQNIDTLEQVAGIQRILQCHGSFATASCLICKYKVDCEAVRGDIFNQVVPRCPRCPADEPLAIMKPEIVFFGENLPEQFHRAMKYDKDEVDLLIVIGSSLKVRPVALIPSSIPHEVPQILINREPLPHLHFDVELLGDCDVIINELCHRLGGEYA

[4] = target: T3, Sirt1 deacetylase core (Core, a.a. 184-510) (mouse, UniProt Q923E4 184-510); assay: pull-down
T3 sequence (looked up): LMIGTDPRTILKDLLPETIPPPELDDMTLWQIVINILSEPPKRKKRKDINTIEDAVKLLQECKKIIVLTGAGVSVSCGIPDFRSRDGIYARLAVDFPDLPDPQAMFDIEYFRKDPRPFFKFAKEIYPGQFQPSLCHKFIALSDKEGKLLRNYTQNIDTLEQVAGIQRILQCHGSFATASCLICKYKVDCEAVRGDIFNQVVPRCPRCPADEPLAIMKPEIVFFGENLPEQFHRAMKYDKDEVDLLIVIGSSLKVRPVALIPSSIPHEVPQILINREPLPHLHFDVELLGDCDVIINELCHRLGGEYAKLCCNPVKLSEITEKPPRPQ

[5] = tested on: Lys 382 acetylated-p53 (Ac-p53); assay: Deacetylation of Lys 382 acetylated-p53 by recombinant WT/mutant Sirt1; format: biochemical, mouse Sirt1; conditions: recombinant Sirt1 2 μg, acetylated GST-p53 0.2 μg, 0.5 mM NAD+, pH 7.0, 37 °C; immunoblot
Procedure, shortened: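 Recombinant His-tagged WT or C-terminally truncated/point-mutant mouse Sirt1 (2 μg) incubated with acetylated GST-p53 (0.2 μg) and 0.5 mM NAD+ in 50 mM HEPES pH 7.0, 1 mM DTT, 10 mM MgCl2, 200 mM NaCl plus protease/phosphatase inhibitors. Reactions ran at 37 °C for indicated times and were stopped with SDS sample buffer. Read-out: immunoblot with acetyl-K382 p53 antibody; loading checked by Coomassie, Ponceau S or Western blot.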

GST-Ac-p53 = assay: Pull-down of Sirt1 / core fragments with GST-Ac-p53; format: binding; conditions: in vitro pull-down
Procedure, shortened: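 In vitro pull-downs with GST-Ac-p53 or GST alone as negative control. Recombinant Flag-tagged full-length or ΔESA (a.a. 631-655 deleted) Sirt1 pulled down with anti-Flag, bound GST-Ac-p53 detected by GST immunoblot, and Sirt1 shown by Coomassie. Alternatively, core (a.a. 184-510) or Core-ESA with GST-Ac-p53 (2 μg each) in GST pull-down, bound core detected by Sirt1 immunoblot.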

Flag-p65 (NF-κB) = assay: Co-immunoprecipitation of Sirt1 with Flag-p65 in Hela cells; format: cell-based; conditions: V5-tagged Sirt1
Procedure, shortened: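 Transient co-transfection of HeLa cells with Flag-NF-κB p65 plus V5-tagged full-length or ΔESA Sirt1. p65 was pulled down with anti-Flag, and bound Sirt1 was detected by anti-V5 immunoblot alongside input levels.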

- Km (Sirt1 [1]): 203 µM
Molecule: NC(=O)c1ccc[n+]([C@@H]2O[C@H](COP(=O)([O-])OP(=O)(O)OC[C@H]3O[C@@H](n4cnc5c(N)ncnc54)[C@H](O)[C@@H]3O)[C@@H](O)[C@H]2O)c1 [NAD^+, reference compound]

- binding result [3]: binds
- binding result [4]: binds
B1: ESA peptide (biotin-tagged peptide of the region essential for Sirt1 activity, a.a. 631-655) (peptide, UniProt Q923E4 631-655, looked up)
peptide: QYLFVPPNRYIFHGAEVYSDSEDDV
modifications: also: biotin-tagged, position not given here

- binding to Ac-H4 peptide (Ac-H4 peptide): Ac-H4 peptide bound to full-length Sirt1
B6: WT Sirt1: wild-type full-length Sirt1 (protein)
chain: MADEVALALQAAGSPSAAAAMEAASQPADEPLRKRPRRDGPGLGRSPGEPSAAVAPAAAGCEAASAAAPAALWREAAGAAASAEREAPATAVAGDGDNGSGLRREPRAADDFDDDEGEEEDEAAAAAAAAAIGYRDNLLLTDGLLTNGFHSCESDDDDRTSHASSSDWTPRPRIGPYTFVQQHLMIGTDPRTILKDLLPETIPPPELDDMTLWQIVINILSEPPKRKKRKDINTIEDAVKLLQECKKIIVLTGAGVSVSCGIPDFRSRDGIYARLAVDFPDLPDPQAMFDIEYFRKDPRPFFKFAKEIYPGQFQPSLCHKFIALSDKEGKLLRNYTQNIDTLEQVAGIQRILQCHGSFATASCLICKYKVDCEAVRGDIFNQVVPRCPRCPADEPLAIMKPEIVFFGENLPEQFHRAMKYDKDEVDLLIVIGSSLKVRPVALIPSSIPHEVPQILINREPLPHLHFDVELLGDCDVIINELCHRLGGEYAKLCCNPVKLSEITEKPPRPQKELVHLSELPPTPLHISEDSSSPERTVPQDSSVIATLVDQATNNNVNDLEVSESSCVEEKPQEVQTSRNVENINVENPDFKAVGSSTADKNERTSVAETVRKCWPNRLAKEQISKRLEGNQYLFVPPNRYIFHGAEVYSDSEDDVLSSSSCGSNSDSGTCQSPSLEEPLEDESEIEEFYNGLEDDTERPECAGGSGFGADGGDQEVVNEAIATRQELTDVNYPSDKS
modifications: left off: His tag, end not stated, kept
- co-immunoprecipitation with Flag-p65 (Flag-p65 (NF-κB)): readily co-immunoprecipitated with Flag-p65

Further lines, the molecule ahead of its results:

Molecule: O=C(Nc1ccccc1-c1cn2c(CN3CCNCC3)csc2n1)c1cnc2ccccc2n1 [SRT1720, reference compound]
- reported Sirt1 activation (Sirt1 [2]): reported to activate Sirt1

Molecule: Oc1ccc(/C=C/c2cc(O)cc(O)c2)cc1 [resveratrol, reference compound]
- reported Sirt1 activation (Sirt1 [2]): reported to activate Sirt1

Molecule: GST-ESA: ESA fused to GST (QYLFVPPNRYIFHGAEVYSDSEDDV; also: fused to GST, end not given here)
- binding to Ac-H4 peptide (Ac-H4 peptide): not to either GST-ESA or GST alone

B2: AROS: Active Regulator of Sirt1 (protein, UniProt Q86WX3 1-136, looked up)
Active regulator of SIRT1: MSAALLRRGLELLAASEAPRDPPGQAKPRGAPVKRPRKTKAIQAQKLRNSAKGKVPKSALDEYRKRECRDHLRVNLKFLTRTRSTVAESVSQQILRQNRGRKACDRPVAKTKKKKAEGTVFTEEDFQKFQQEYFGS
- effect on Sirt1 activity (Sirt1 [2]; binds to N-terminal domain of Sirt1, ref Kim et al.): activates its activity

B3: deacetylase core: a.a. 184-510 of Sirt1 (protein)
chain: LMIGTDPRTILKDLLPETIPPPELDDMTLWQIVINILSEPPKRKKRKDINTIEDAVKLLQECKKIIVLTGAGVSVSCGIPDFRSRDGIYARLAVDFPDLPDPQAMFDIEYFRKDPRPFFKFAKEIYPGQFQPSLCHKFIALSDKEGKLLRNYTQNIDTLEQVAGIQRILQCHGSFATASCLICKYKVDCEAVRGDIFNQVVPRCPRCPADEPLAIMKPEIVFFGENLPEQFHRAMKYDKDEVDLLIVIGSSLKVRPVALIPSSIPHEVPQILINREPLPHLHFDVELLGDCDVIINELCHRLGGEYAKLCCNPVKLSEITEKPPRPQ
modifications: left off: His tag, end not stated, kept
- deacetylase activity against Ac-p53 [5]: no catalytic activity

B4: Core-ESA: ESA region attached to the deacetylase core (protein)
chain: LMIGTDPRTILKDLLPETIPPPELDDMTLWQIVINILSEPPKRKKRKDINTIEDAVKLLQECKKIIVLTGAGVSVSCGIPDFRSRDGIYARLAVDFPDLPDPQAMFDIEYFRKDPRPFFKFAKEIYPGQFQPSLCHKFIALSDKEGKLLRNYTQNIDTLEQVAGIQRILQCHGSFATASCLICKYKVDCEAVRGDIFNQVVPRCPRCPADEPLAIMKPEIVFFGENLPEQFHRAMKYDKDEVDLLIVIGSSLKVRPVALIPSSIPHEVPQILINREPLPHLHFDVELLGDCDVIINELCHRLGGEYAKLCCNPVKLSEITEKPPRPQQYLFVPPNRYIFHGAEVYSDSEDDV
modifications: left off: His tag, end not stated, kept
- binding to Ac-H4 peptide (Ac-H4 peptide): increases the deacetylase core-Ac-H4 interaction
- deacetylase activity against Ac-p53 [5]: restored deacetylase activity
- binding to GST-Ac-p53 (GST-Ac-p53): increases the deacetylase core-Ac-p53 interaction

B5: Core-GPDR: GPDR-mutated ESA region attached to the Core (protein)
chain: LMIGTDPRTILKDLLPETIPPPELDDMTLWQIVINILSEPPKRKKRKDINTIEDAVKLLQECKKIIVLTGAGVSVSCGIPDFRSRDGIYARLAVDFPDLPDPQAMFDIEYFRKDPRPFFKFAKEIYPGQFQPSLCHKFIALSDKEGKLLRNYTQNIDTLEQVAGIQRILQCHGSFATASCLICKYKVDCEAVRGDIFNQVVPRCPRCPADEPLAIMKPEIVFFGENLPEQFHRAMKYDKDEVDLLIVIGSSLKVRPVALIPSSIPHEVPQILINREPLPHLHFDVELLGDCDVIINELCHRLGGEYAKLCCNPVKLSEITEKPPRPQQYLFVPPNRYIFHPAEVYSRSEDDV
- binding to Ac-H4 peptide (Ac-H4 peptide): interacted poorly with the Ac-H4 peptide
